In brackets after ≈: the same amount, converted by molar mass.
Legend:
[1] = Cytotoxicity against mouse P815 cells assessed as growth inhibition after 96 hrs; type: cell-based; conditions: read-out: ID50
Outline: (§1)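 Mouse leukemic lines grown in McCoy's medium with 15% fetal calf serum, starting at 40 000–60 000 cells/mL. Nucleoside added from a 50-fold concentrate; triplicate loosely capped tubes held at 37 °C in 5% CO2 for 96 h, controls reaching ~10^6 cells/mL. Cells counted electronically; percent growth inhibition calculated and the concentration for 50% inhibition reported.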

Human alphaherpesvirus 1 [2] = assay: Antiviral activity against HSV1 2931 infected in African green monkey Vero cells assessed as inhibition of virus replication at 1 ug/ml after 24 hrs relative to control; type: functional; conditions: Human alphaherpesvirus 1, 2931, Vero
Outline: (§2)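 Vero monolayers infected with HSV-1 strain 2931 at about 1 PFU/cell, adsorbed 2 h, then overlaid with maintenance medium containing drug. Supernatants harvested 24 h later and titered on Vero monolayers.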

Human alphaherpesvirus 1 [3] = assay: Antiviral activity against HSV1 2931 infected in African green monkey Vero cells assessed as inhibition of virus replication at 10 ug/ml after 24 hrs relative to control; type: functional; conditions: Human alphaherpesvirus 1, 2931, Vero; outline: as §2
Human alphaherpesvirus 1 [4] = assay: Antiviral activity against HSV1 2931 infected in African green monkey Vero cells assessed as inhibition of virus replication at 100 ug/ml after 24 hrs relative to control; type: functional; conditions: Human alphaherpesvirus 1, 2931, Vero; outline: as §2
[5] = Cytotoxicity against mouse L5178Y cells assessed as growth inhibition after 96 hrs; type: cell-based; conditions: read-out: ID50; outline: as §1
Human alphaherpesvirus 1 [6] = assay: Antiviral activity against HSV1 2931 infected in African green monkey Vero cells assessed as inhibition of virus replication at 0.01 ug/ml after 24 hrs relative to control; type: functional; conditions: Human alphaherpesvirus 1, 2931, Vero; outline: as §2
Human alphaherpesvirus 1 [7] = assay: Antiviral activity against HSV1 2931 infected in African green monkey Vero cells assessed as inhibition of virus replication at 0.1 ug/ml after 24 hrs relative to control; type: functional; conditions: Human alphaherpesvirus 1, 2931, Vero; outline: as §2
Human alphaherpesvirus 1 [8] = assay: Potency index, ratio of compound activity to vidarabine activity against HSV1 2931; type: functional

Cc1cn([C@@H]2O[C@H](CO)[C@@H](O)[C@@H]2O)c(=O)[nH]c1=O
GI50 at 96 h [1]: 13 µg/mL (≈ 50.3 µM) | inhibition at 1 µg/mL (Human alphaherpesvirus 1 [2]): > 90% | inhibition at 10 µg/mL (Human alphaherpesvirus 1 [3]): 100% | inhibition at 100 µg/mL (Human alphaherpesvirus 1 [4]): 100% | GI50 at 96 h [5]: > 100 µg/mL | inhibition at 0.01 µg/mL (Human alphaherpesvirus 1 [6]): < 90% | inhibition at 0.1 µg/mL (Human alphaherpesvirus 1 [7]): < 90%

Nc1nc(=O)n([C@@H]2O[C@H](CO)[C@@H](O)[C@@H]2F)cc1Br
GI50 at 96 h [1]: > 10 µg/mL | inhibition at 1 µg/mL (Human alphaherpesvirus 1 [2]): > 99% | inhibition at 10 µg/mL (Human alphaherpesvirus 1 [3]): 100% | GI50 at 96 h [5]: 10 µg/mL (≈ 30.9 µM) | inhibition at 0.01 µg/mL (Human alphaherpesvirus 1 [6]): < 90% | inhibition at 0.1 µg/mL (Human alphaherpesvirus 1 [7]): > 90%

Nc1ccn([C@@H]2O[C@H](CO)[C@@H](O)[C@@H]2F)c(=O)n1
GI50 at 96 h [1]: 0.05 µg/mL (≈ 0.204 µM) | inhibition at 1 µg/mL (Human alphaherpesvirus 1 [2]): > 90% | inhibition at 10 µg/mL (Human alphaherpesvirus 1 [3]): > 99.9% | inhibition at 100 µg/mL (Human alphaherpesvirus 1 [4]): > 100% | GI50 at 96 h [5]: 0.05 µg/mL (≈ 0.204 µM) | inhibition at 0.01 µg/mL (Human alphaherpesvirus 1 [6]): < 90% | inhibition at 0.1 µg/mL (Human alphaherpesvirus 1 [7]): > 90%

Nc1nc(=O)n([C@@H]2O[C@H](CO)[C@@H](O)[C@@H]2F)cc1F
GI50 at 96 h [1]: 0.4 µg/mL (≈ 1.52 µM) | inhibition at 1 µg/mL (Human alphaherpesvirus 1 [2]): > 99% | inhibition at 10 µg/mL (Human alphaherpesvirus 1 [3]): > 99.9% | GI50 at 96 h [5]: 0.5 µg/mL (≈ 1.9 µM) | inhibition at 0.01 µg/mL (Human alphaherpesvirus 1 [6]): < 90% | inhibition at 0.1 µg/mL (Human alphaherpesvirus 1 [7]): > 90%

Nc1nc(=O)n([C@@H]2O[C@H](CO)[C@@H](O)[C@@H]2F)cc1Cl
GI50 at 96 h [1]: 1 µg/mL (≈ 3.58 µM) | inhibition at 1 µg/mL (Human alphaherpesvirus 1 [2]): < 90% | inhibition at 10 µg/mL (Human alphaherpesvirus 1 [3]): > 99.9% | GI50 at 96 h [5]: 1.4 µg/mL (≈ 5.01 µM) | inhibition at 0.01 µg/mL (Human alphaherpesvirus 1 [6]): < 90% | inhibition at 0.1 µg/mL (Human alphaherpesvirus 1 [7]): < 90%

Cl.Nc1nc(=O)n([C@@H]2O[C@H](CO)[C@@H](O)[C@@H]2F)cc1I
GI50 at 96 h [1]: 14 µg/mL | Ratio (Human alphaherpesvirus 1 [8]): 1000 | inhibition at 1 µg/mL (Human alphaherpesvirus 1 [2]): > 100% | inhibition at 10 µg/mL (Human alphaherpesvirus 1 [3]): 100% | inhibition at 100 µg/mL (Human alphaherpesvirus 1 [4]): 100% | GI50 at 96 h [5]: 48 µg/mL | inhibition at 0.01 µg/mL (Human alphaherpesvirus 1 [6]): > 90% | inhibition at 0.1 µg/mL (Human alphaherpesvirus 1 [7]): > 99%

O=c1ccn([C@@H]2O[C@H](CO)[C@@H](O)[C@@H]2F)c(=O)[nH]1
GI50 at 96 h [1]: > 10 µg/mL | inhibition at 1 µg/mL (Human alphaherpesvirus 1 [2]): > 99% | inhibition at 10 µg/mL (Human alphaherpesvirus 1 [3]): > 99% | GI50 at 96 h [5]: > 10 µg/mL | inhibition at 0.01 µg/mL (Human alphaherpesvirus 1 [6]): < 90% | inhibition at 0.1 µg/mL (Human alphaherpesvirus 1 [7]): < 90%

O=c1[nH]c(=O)n([C@@H]2O[C@H](CO)[C@@H](O)[C@@H]2F)cc1F
GI50 at 96 h [1]: 0.7 µg/mL (≈ 2.65 µM) | inhibition at 1 µg/mL (Human alphaherpesvirus 1 [2]): > 100% | inhibition at 10 µg/mL (Human alphaherpesvirus 1 [3]): 100% | GI50 at 96 h [5]: 1 µg/mL (≈ 3.79 µM) | inhibition at 0.01 µg/mL (Human alphaherpesvirus 1 [6]): < 90% | inhibition at 0.1 µg/mL (Human alphaherpesvirus 1 [7]): > 99%

O=c1[nH]c(=O)n([C@@H]2O[C@H](CO)[C@@H](O)[C@@H]2F)cc1Cl
GI50 at 96 h [1]: 3.4 µg/mL (≈ 12.1 µM) | inhibition at 1 µg/mL (Human alphaherpesvirus 1 [2]): < 90% | inhibition at 10 µg/mL (Human alphaherpesvirus 1 [3]): > 100% | GI50 at 96 h [5]: 1.4 µg/mL (≈ 4.99 µM) | inhibition at 0.01 µg/mL (Human alphaherpesvirus 1 [6]): < 90% | inhibition at 0.1 µg/mL (Human alphaherpesvirus 1 [7]): < 90%

O=c1[nH]c(=O)n([C@@H]2O[C@H](CO)[C@@H](O)[C@@H]2F)cc1Br
GI50 at 96 h [1]: 1.6 µg/mL (≈ 4.92 µM) | inhibition at 1 µg/mL (Human alphaherpesvirus 1 [2]): > 99% | inhibition at 10 µg/mL (Human alphaherpesvirus 1 [3]): > 100% | GI50 at 96 h [5]: 0.9 µg/mL (≈ 2.77 µM) | inhibition at 0.01 µg/mL (Human alphaherpesvirus 1 [6]): < 90% | inhibition at 0.1 µg/mL (Human alphaherpesvirus 1 [7]): < 90%

Nc1nc(=O)n([C@@H]2O[C@H](CO)[C@@H](O)[C@@H]2O)cc1I
GI50 at 96 h [1]: 0.08 µg/mL (≈ 0.217 µM) | inhibition at 1 µg/mL (Human alphaherpesvirus 1 [2]): > 90% | inhibition at 10 µg/mL (Human alphaherpesvirus 1 [3]): > 100% | GI50 at 96 h [5]: 0.2 µg/mL (≈ 0.542 µM) | inhibition at 0.01 µg/mL (Human alphaherpesvirus 1 [6]): < 90% | inhibition at 0.1 µg/mL (Human alphaherpesvirus 1 [7]): < 90%

O=c1[nH]c(=O)n([C@@H]2O[C@H](CO)[C@@H](O)[C@@H]2O)cc1I
GI50 at 96 h [1]: 16 µg/mL (≈ 43.2 µM) | inhibition at 1 µg/mL (Human alphaherpesvirus 1 [2]): < 90% | inhibition at 10 µg/mL (Human alphaherpesvirus 1 [3]): > 90% | inhibition at 100 µg/mL (Human alphaherpesvirus 1 [4]): > 100% | GI50 at 96 h [5]: 30 µg/mL (≈ 81.1 µM) | inhibition at 0.01 µg/mL (Human alphaherpesvirus 1 [6]): < 90% | inhibition at 0.1 µg/mL (Human alphaherpesvirus 1 [7]): < 90%

Cc1cn([C@@H]2O[C@H](CO)[C@@H](O)[C@@H]2F)c(=O)[nH]c1=O [5-METHYL-2'-FLUOROARAURACIL]
GI50 at 96 h [1]: 1.9 µg/mL (≈ 7.3 µM) | inhibition at 1 µg/mL (Human alphaherpesvirus 1 [2]): > 99.9% | inhibition at 10 µg/mL (Human alphaherpesvirus 1 [3]): 100% | GI50 at 96 h [5]: 1.6 µg/mL (≈ 6.15 µM) | inhibition at 0.01 µg/mL (Human alphaherpesvirus 1 [6]): < 90% | inhibition at 0.1 µg/mL (Human alphaherpesvirus 1 [7]): > 90%

Nc1ccn([C@@H]2O[C@H](CO)[C@@H](O)[C@@H]2O)c(=O)n1 [CYTARABINE]
GI50 at 96 h [1]: 0.02 µg/mL (≈ 0.0822 µM) | inhibition at 1 µg/mL (Human alphaherpesvirus 1 [2]): > 90% | inhibition at 10 µg/mL (Human alphaherpesvirus 1 [3]): > 100% | inhibition at 100 µg/mL (Human alphaherpesvirus 1 [4]): > 100% | GI50 at 96 h [5]: 0.02 µg/mL (≈ 0.0822 µM) | inhibition at 0.01 µg/mL (Human alphaherpesvirus 1 [6]): < 90% | inhibition at 0.1 µg/mL (Human alphaherpesvirus 1 [7]): < 90%

O=c1[nH]c(=O)n([C@@H]2O[C@H](CO)[C@@H](O)[C@@H]2F)cc1I [FIALURIDINE]
GI50 at 96 h [1]: 0.8 µg/mL (≈ 2.15 µM) | inhibition at 1 µg/mL (Human alphaherpesvirus 1 [2]): > 99.9% | inhibition at 10 µg/mL (Human alphaherpesvirus 1 [3]): > 100% | GI50 at 96 h [5]: 0.9 µg/mL (≈ 2.42 µM) | inhibition at 0.01 µg/mL (Human alphaherpesvirus 1 [6]): < 90% | inhibition at 0.1 µg/mL (Human alphaherpesvirus 1 [7]): > 90%

Nc1nc(=O)n([C@H]2C[C@H](O)[C@@H](CO)O2)cc1I [IBACITABINE]
GI50 at 96 h [1]: > 100 µg/mL | inhibition at 1 µg/mL (Human alphaherpesvirus 1 [2]): > 90% | inhibition at 10 µg/mL (Human alphaherpesvirus 1 [3]): > 99.9% | GI50 at 96 h [5]: > 100 µg/mL | inhibition at 0.01 µg/mL (Human alphaherpesvirus 1 [6]): < 90% | inhibition at 0.1 µg/mL (Human alphaherpesvirus 1 [7]): < 90%

O=c1[nH]c(=O)n([C@H]2C[C@H](O)[C@@H](CO)O2)cc1I [IDOXURIDINE]
GI50 at 96 h [1]: 0.9 µg/mL (≈ 2.54 µM) | inhibition at 1 µg/mL (Human alphaherpesvirus 1 [2]): < 90% | inhibition at 10 µg/mL (Human alphaherpesvirus 1 [3]): > 90% | inhibition at 100 µg/mL (Human alphaherpesvirus 1 [4]): 100% | GI50 at 96 h [5]: 4.2 µg/mL (≈ 11.9 µM) | inhibition at 0.01 µg/mL (Human alphaherpesvirus 1 [6]): < 90% | inhibition at 0.1 µg/mL (Human alphaherpesvirus 1 [7]): < 90%
